Reference: article PMC7427514 (Chem, 2020)

How the values were obtained:
KCC2 = target: T1, KCC2 (Homo sapiens, UniProt Q9H2X9); test: Tl influx assay in KCC2-transfected HEK293 cells; assay type: cell-based; conditions: 10 μM, versus control DMSO, mean ± SEM
T1 sequence (Q9H2X9 1-1139): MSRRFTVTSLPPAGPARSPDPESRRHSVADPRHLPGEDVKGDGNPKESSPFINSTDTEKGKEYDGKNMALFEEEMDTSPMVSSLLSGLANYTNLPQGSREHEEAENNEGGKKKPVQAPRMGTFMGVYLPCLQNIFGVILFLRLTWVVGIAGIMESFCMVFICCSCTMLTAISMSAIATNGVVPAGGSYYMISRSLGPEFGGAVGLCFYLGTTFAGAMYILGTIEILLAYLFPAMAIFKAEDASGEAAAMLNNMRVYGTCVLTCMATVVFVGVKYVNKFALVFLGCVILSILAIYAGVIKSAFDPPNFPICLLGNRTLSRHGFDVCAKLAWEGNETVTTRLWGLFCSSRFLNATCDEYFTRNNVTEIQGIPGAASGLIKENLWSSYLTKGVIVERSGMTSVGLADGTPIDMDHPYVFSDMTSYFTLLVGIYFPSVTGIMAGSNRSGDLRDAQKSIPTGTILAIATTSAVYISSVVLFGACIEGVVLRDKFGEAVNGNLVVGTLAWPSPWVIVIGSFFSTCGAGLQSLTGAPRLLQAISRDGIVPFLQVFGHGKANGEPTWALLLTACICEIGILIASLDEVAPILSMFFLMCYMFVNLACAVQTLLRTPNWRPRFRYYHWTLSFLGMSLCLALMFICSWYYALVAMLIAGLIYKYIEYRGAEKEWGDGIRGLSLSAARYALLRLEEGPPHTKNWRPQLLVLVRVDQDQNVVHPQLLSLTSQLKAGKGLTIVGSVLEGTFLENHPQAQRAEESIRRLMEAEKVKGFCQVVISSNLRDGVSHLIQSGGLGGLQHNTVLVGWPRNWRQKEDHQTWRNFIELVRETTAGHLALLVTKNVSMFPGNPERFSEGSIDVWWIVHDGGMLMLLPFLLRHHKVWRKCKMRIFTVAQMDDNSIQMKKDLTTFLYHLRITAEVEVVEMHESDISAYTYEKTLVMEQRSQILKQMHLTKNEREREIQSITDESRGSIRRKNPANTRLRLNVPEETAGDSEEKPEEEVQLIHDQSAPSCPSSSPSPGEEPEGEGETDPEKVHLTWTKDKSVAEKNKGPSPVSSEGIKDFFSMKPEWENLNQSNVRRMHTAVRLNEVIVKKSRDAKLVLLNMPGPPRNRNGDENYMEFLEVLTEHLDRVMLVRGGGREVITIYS
Procedure, shortened: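 KCC2 (in PRK5)- or mock-transfected HEK293 cells were loaded for 1 h with Tl-sensitive dye (1:1,000) and probenecid (1:100) in Cl−-free hypotonic solution, washed, then treated with test compound with 100 μM ouabain. Fluorescence (ex 485/em 535 nm) was read for 20 s baseline, 20 s after TlSO4 (2 mM final), then 60 s after NaCl (74 mM final). Mock ΔF/F0 (last 10 s) was subtracted; fluorescence increase is expressed as % of DMSO control.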

[1] = tested on: 3DIV hippocampal mouse neurons; test: Ca2+ influx assay upon GABA application in immature; assay type: cell-based; conditions: for Ca2+ influx upon GABA application: 10, 100 μM, GABA 100 μM, compared with DMSO-treated controls; for cell viability (fluorescence level upon KCl application): KCl 90 mM, 3DIV neurons
VPA mice and controls = test: Diuresis analysis in VPA mice and controls; assay type: in vivo, mouse; conditions: 0.2 mg kg−1 IP; young adult control and VPA mice; relative to vehicle
Procedure, shortened: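 VPA-model offspring were from C57BL/6J dams given 600 mg/kg VPA i.p. in PBS at gestational day 12.5; controls were included. Mice of both sexes received one i.p. dose of vehicle or test compound at 0.2 mg/kg, from a 1 mg/mL DMSO stock diluted in PBS to 0.02 mg/mL and injected at 10 μL/g. Urine volume was collected for 120 min.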

GABAA receptors = test: Voltage-clamp recordings of GABA-evoked currents in neuronal cultures; assay type: cell-based; conditions: 10 μM bath application; 12–20 DIV hippocampal mouse neurons
Procedure, shortened: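 Cultured hippocampal mouse neurons at DIV12–20 were voltage-clamped at 22–24°C in extracellular solution. GABA-evoked currents (average of five sweeps) were recorded before and after bath application of test compound (10 μM). Cells with access resistance >25 MΩ or with >20% variation in GABA-current peak were excluded. Signals were sampled at 20 kHz and low-pass filtered at 10 kHz.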

[2] = tested on: valproic acid (VPA) mouse model of ASD; test: Grooming test in VPA mice; assay type: in vivo; conditions: 0.2 mg kg−1 IP daily, chronic
Procedure, shortened: (§1)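 Male VPA-model mice (prenatal VPA 600 mg/kg i.p. at gestational day 12.5) and controls, 6–8 weeks old, were randomized to vehicle (2% DMSO in saline) or test compound 0.2 mg/kg i.p. daily for 21–28 days. Tests started after 1 week of treatment, 1 h post-injection, and were video-scored manually by a blind operator.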

NKCC2 = target: T2, NKCC2 (Homo sapiens, UniProt Q13621); test: Cl− influx assay in NKCC2-transfected HEK293 cells; assay type: cell-based; conditions: HEK293, read-out: NKCC2 inhibition
T2 sequence (Q13621 1-1099): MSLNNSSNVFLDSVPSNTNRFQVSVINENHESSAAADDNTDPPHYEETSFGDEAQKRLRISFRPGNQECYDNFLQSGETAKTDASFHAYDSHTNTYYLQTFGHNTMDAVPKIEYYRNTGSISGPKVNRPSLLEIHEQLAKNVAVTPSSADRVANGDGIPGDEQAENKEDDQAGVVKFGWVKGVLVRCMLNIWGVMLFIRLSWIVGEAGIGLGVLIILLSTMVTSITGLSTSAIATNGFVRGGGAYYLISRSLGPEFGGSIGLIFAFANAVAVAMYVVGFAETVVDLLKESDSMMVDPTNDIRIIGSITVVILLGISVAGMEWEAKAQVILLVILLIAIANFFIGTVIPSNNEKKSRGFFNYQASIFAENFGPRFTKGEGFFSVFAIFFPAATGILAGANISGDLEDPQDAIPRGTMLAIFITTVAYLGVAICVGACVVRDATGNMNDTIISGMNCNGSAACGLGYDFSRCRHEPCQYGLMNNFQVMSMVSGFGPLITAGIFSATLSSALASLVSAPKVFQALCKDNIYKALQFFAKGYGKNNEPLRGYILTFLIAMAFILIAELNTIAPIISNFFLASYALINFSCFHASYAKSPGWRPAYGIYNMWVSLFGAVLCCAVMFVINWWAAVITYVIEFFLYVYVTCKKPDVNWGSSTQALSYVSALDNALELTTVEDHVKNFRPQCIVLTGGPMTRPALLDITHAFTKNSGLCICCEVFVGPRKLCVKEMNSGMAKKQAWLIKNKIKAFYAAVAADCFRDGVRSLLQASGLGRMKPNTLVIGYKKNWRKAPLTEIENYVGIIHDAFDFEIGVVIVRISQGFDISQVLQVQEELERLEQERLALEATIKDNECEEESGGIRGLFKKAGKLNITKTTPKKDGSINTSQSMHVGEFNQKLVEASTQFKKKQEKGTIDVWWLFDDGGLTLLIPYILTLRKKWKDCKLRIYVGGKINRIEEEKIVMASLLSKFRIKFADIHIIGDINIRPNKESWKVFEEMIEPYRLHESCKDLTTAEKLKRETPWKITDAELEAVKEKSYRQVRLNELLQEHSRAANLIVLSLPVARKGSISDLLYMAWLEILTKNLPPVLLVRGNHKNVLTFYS
Procedure, shortened: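 HEK293 cells were co-transfected by lipofection with NKCC2 (in PRK5) or empty vector plus membrane-tagged Cl−-sensitive YFP, replated after 4 h, and assayed at 48 h. Test compound (10 or 100 μM) was applied for 30 min in Cl−-free hypotonic HEPES buffer, pH 7.4. Fluorescence (ex 485/em 535 nm) was read for 20 s baseline and 60 s after NaCl (74 mM final). Fluorescence decrease is expressed as % of DMSO control; four independent experiments, mean ± SEM.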

[3] = tested on: valproic acid (VPA) mouse model of ASD; test: Male-female interaction test in VPA mice; assay type: in vivo; conditions: 0.2 mg kg−1 IP daily, chronic
Procedure, shortened: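 Male VPA-model mice (6–8 weeks) and controls were dosed i.p. daily with vehicle or test compound at 0.2 mg/kg, with testing 1 h post-injection after at least 1 week of treatment. Each male was placed alone in a cage and habituated for 5 min. An unfamiliar C57BL/6J female was then introduced, and behavior was recorded for 5 min and scored blind.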

[4] = tested on: Ts65Dn mice and WT littermates; test: Diuresis analysis in Ts65Dn mice and WT littermates; assay type: in vivo, mouse; conditions: 0.2 mg kg−1 IP; adult WT and Ts65Dn mice; relative to vehicle
Procedure, shortened: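 Adult (P60–120) Ts65Dn mice and WT littermates of both sexes received one i.p. dose of vehicle or test compound at 0.2 mg/kg. The dose was given from a 1 mg/mL DMSO stock diluted in PBS to 0.02 mg/mL and injected at 10 μL/g. Urine volume was collected for 2 h, after which mice were returned to home cages.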

[5] = tested on: WT and Ts65Dn hippocampal neurons; test: MQAE Cl− imaging in neuronal cultures; assay type: cell-based, mouse; conditions: 10 μM
Procedure, shortened: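 Hippocampal neurons from P2 WT and Ts65Dn pups were cultured on poly-L-lysine coverslips in Neurobasal-A/B-27. At 15 DIV they were loaded with 5 mM MQAE plus test compound (10 μM) or DMSO for 30 min at 37°C. Coverslips were then perfused with extracellular solution (pH 7.4) containing compound for 5 min at 25°C and imaged by confocal microscopy.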

[6] = tested on: valproic acid (VPA) mouse model of ASD; test: Marble burying test in VPA mice; assay type: in vivo; conditions: 0.2 mg kg−1 IP daily, chronic
Procedure, shortened: as §1

Row | KCC2 inhibition (KCC2) [%] | diuretic effect (urine volume for 2 h) (VPA mice and controls) | inhibitory activity on GABAA receptors (GABA-evoked currents) (GABAA receptors) | inhibition at 10 µM (NKCC2) [%] | diuretic effect (urine volume for 2 h) [4] | Compound | Ca2+ influx upon GABA application [1] | level of alleged NKCC1 inhibition in the Ca2+ influx assay compared with the Cl− influx assay ([1]; 10 and 100 μM) | cell viability (fluorescence level upon KCl application) [1] | repetitive behaviors in the grooming task [2] | sociability during male-female interaction [3] | [Cl−]i in wild-type (WT) neurons ([5]; 15 DIV WT neurons) | [Cl−]i in Ts65Dn neurons ([5]; mature (15 DIV) Ts65Dn neurons) | repetitive behaviors in the marble burying test [6]
1 | 37.6 ± 6.7 |  |  |  |  | CCCC[C@]1(C2CCCC2)Cc2cc(OCC(=O)O)c(Cl)c(Cl)c2C1=O [DIOA, R-(+)-[(2-n-Butyl-6,7-dichloro-2-cyclopentyl-2,3-dihydro-1-oxo-1H-inden-5-yl)oxy]acetic acid] |  |  |  |  |  |  |  | 
2 |  | significantly increased the urine volume | this was not the case | 82.7 ± 20.4 | significantly increased the urine volume | CCCCNc1cc(C(=O)O)cc(S(N)(=O)=O)c1Oc1ccccc1 [bumetanide] | significantly reduced | corresponded to the levels obtained for the Cl^− influx assay | without affecting the cell viability | non-significant trend toward WT levels | rescued poor sociability | without significantly affecting | restored aberrant [Cl^−]i to physiological levels | significantly reduced repetitive behaviors
3 |  |  | variable inhibitory activity |  |  | NS(=O)(=O)c1cc(C(=O)O)c(NCc2ccco2)cc1Cl [furosemide] | significantly reduced |  | without affecting the cell viability |  |  |  |  | 
